Active and inactive are the calls of the source. The calls are words filed in the database; no cut-off is given here.
What was measured:
[1] = Binding affinity to 5'-FAM-GCGTCCACCCTCCCTGCCCCGCCGCCCCCCCTTCTCCCAGC-TAMRA-3' i-motif DNA (unknown origin) assessed as unfolding i-motif structure by measuring reduction in I585/I518 ratio at 2 to 10 equiv by FRET assay; details: dose 2-10 equiv
How it was run: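 FRET probe dual-labelled FAM donor/TAMRA acceptor, annealed, 10 µM in 30 mM BPES buffer with 1 mM EDTA, 100 mM KCl; compound added in equal volume. Emission 500–700 nm recorded, corrected for compound signal in the same buffer; I585/I518 ratio compared. The i-motif forms at pH 6.2 and unfolds at pH 6.4.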

[2] = Binding affinity to 5'-biotin-d [GCGTCCACCCTCCCTGCCCCGCCGCCCCCCCITCTCCCAGC]-3' i-motif DNA (unknown origin) assessed as change in melting temperature at 10 uM by CD spectroscopy
How it was run: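 Oligomer 2 µM in BPES buffer pH 5.5, heated to 95 °C for 5 min, cooled slowly and held at 4 °C overnight. Ligand 10 µM. CD ellipticity followed at 288 nm from 25–95 °C (1 mm cuvette); Tm derived, ΔTm against DNA alone.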

[3] = Binding affinity to FAM-labeled 5'-biotin-d[TATAGCTATA-HEG-TATAGCTATA]- 3' duplex DNA (unknown origin) by microscale thermophoresis assay
How it was run: (§1)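 Microscale thermophoresis with DNA held constant at 1 µM. Compound serially diluted 3:4 from 10 µM over 12 points. Samples run in standard glass capillaries with LED and laser power both at 20%. KD derived by fitting.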

MCF7 = assay: Binding affinity to wild type PDGFRbeta promoter (unknown origin) in human MCF7 cells assessed as down regulation of PDGFRbeta mRNA expression at 1.25 to 20 uM after 12 hrs by RT-PCR analysis; assay type: cell-based; details: dose 1.25-20 µM
Quadruplex DNA [4] = assay: Binding affinity to 5'-FAM-GGGAGAAGGGGGGGCGGCGGGGCAGGGAGGGTGGAC-TAMRA-3' G4-quadruplex DNA (unknown origin) assessed as stabilization G4-quadruplex structure by measuring increase in I585/I518 ratio by FRET assay; assay type: nucleic-acid assay; details: dose 2-10 equiv
How it was run: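 FRET probe dual-labelled FAM/TAMRA, annealed, 10 µM in 10 mM Tris-HCl pH 7.4 with 10 mM KCl; compound added in equal volume. Emission 500–700 nm recorded, corrected for compound signal in the same buffer; I585/I518 ratio compared.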

Quadruplex DNA [5] = assay: Binding affinity to FAM-labeled 5'-biotin-d [GCTGGGAGAAGGGGGGGCGGCGGGGCAGGGAGGGTGGACGC]-3' G4-quadruplex DNA (unknown origin) by microscale thermophoresis assay; assay type: nucleic-acid assay; how it was run: as §1
Quadruplex DNA [6] = assay: Binding affinity to 5'-biotin-d [GCTGGGAGAAGGGGGGGCGGCGGGGCAGGGAGGGTGGACGC]-3' G4-quadruplex DNA (unknown origin) assessed as change in melting temperature at 10 uM by CD spectroscopy; assay type: nucleic-acid assay
How it was run: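 Oligomer 2 µM in Tris-HCl pH 7.4, annealed (95 °C for 5 min, slow cooling, 4 °C overnight). Ligand 10 µM. CD ellipticity followed at 263 nm over 25–95 °C; ΔTm taken against DNA alone.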

[7] = Binding affinity to FAM-labeled 5'-biotin-d [GCGTCCACCCTCCCTGCCCCGCCGCCCCCCCITCTCCCAGC]-3' i-motif DNA (unknown origin) by microscale thermophoresis assay; how it was run: as §1

In the case of `C[n+]1ccc(-c2c3nc(c(-c4cc[n+](C)cc4)c4ccc([nH]4)c(-c4cc[n+](C)cc4)c4ccc([nH]4)c(-c4cc[n+](C)cc4)c4nc2C=C4)C=C3)cc1` [TMPYP4], the Activity [1] is reported as “inactive”, the ΔTm [2] is reported as 0.11 °C and the Kd [3] is reported as 1310 µM. For the same molecule, the Activity (MCF7) was “Dose-dependent effect”, the Activity (Quadruplex DNA [4]) was “Dose-dependent effect” and the Kd (Quadruplex DNA [5]) was 3.96 µM. The ΔTm (Quadruplex DNA [6]) was over 20 °C and the Kd [7] was 463 µM.

— ChEMBL document CHEMBL4715918, “Syntheses and evaluation of acridone-naphthalimide derivatives for regulating oncogene PDGFR-β expression” (Bioorg Med Chem, 2021)
